M1 antag: antagonists of rat M1 muscarinic receptor; CHO-M1 cells, Fluo-4 calcium, ACh EC80 antagonist mode; stronger effect = lower value; Muscarinic acetylcholine receptor M1 (Rattus norvegicus), P08482; B-score at 10 µM; AID 628, 2007; 64,000 compounds, 3.4% hits;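 active means calcium fluorescence response, raw or row-and-column corrected B-score, differing from the plate sample mean either way at a set confidence level, mostly lower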
Target sequence (P08482 whole entry, looked up): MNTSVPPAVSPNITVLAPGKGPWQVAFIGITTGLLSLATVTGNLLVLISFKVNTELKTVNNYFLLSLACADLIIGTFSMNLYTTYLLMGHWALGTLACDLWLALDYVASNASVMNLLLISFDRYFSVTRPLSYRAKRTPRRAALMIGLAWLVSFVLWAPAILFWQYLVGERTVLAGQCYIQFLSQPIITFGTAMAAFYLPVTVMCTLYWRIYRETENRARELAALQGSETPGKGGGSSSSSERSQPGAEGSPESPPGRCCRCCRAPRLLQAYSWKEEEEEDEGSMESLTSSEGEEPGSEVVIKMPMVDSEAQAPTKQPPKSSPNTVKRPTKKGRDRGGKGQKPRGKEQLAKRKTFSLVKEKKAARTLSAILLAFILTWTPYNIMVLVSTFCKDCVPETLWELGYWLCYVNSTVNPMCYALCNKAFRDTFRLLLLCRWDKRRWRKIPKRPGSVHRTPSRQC
HEK293 NFkB inh: inhibitors of PMA/ionomycin-induced NF-kB reporter, primary screen, antigen receptor NF-kB inhibitor project, cell-based, HEK-293 luciferase reporter, luminescence; HEK-293 NF-kB luciferase reporter; inhibition, % at 3 µM; 62,000 compounds, 0.21% hits;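 active means inhibition above the mean of all tested compounds plus 3 SD, cut at about 40% in these data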;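 further: 0% = stimulated DMSO wells and 100% = 10 µM reference inhibitor 5653914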
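Material: HEK-293 cells with stable firefly luciferase reporter driven by four HIV NF-kB elements / Also added: PMA plus ionomycin mix as NF-kB-activating stimulus / Compound dosing: 3 µM once, 0.30% DMSO / Times: 1 h pretreatment, 16 h stimulation, 37 °C / Signal: luminescence / Evaluation: per-plate % inhibition versus controls / Benchmarks: DMSO and 10 µM reference inhibitor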
M1 ag: M1 muscarinic receptor agonists, primary screen, CHO-M1 cells, Fluo-4 calcium, agonist mode | Muscarinic acetylcholine receptor M1 | B-score at 10 µM | AID 626, 2007 | 64,000 compounds, 3% hits | Fluo-4 calcium fluorescence; stronger effect = higher value;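 active means fluorescence rise, raw or as B-score row- and column-corrected plate score, outside the 99.7% band of its plate's samples, either direction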
hDAT+cocaine: changed hDAT dopamine uptake under cocaine IC80, either direction, primary screen, cocaine antagonist project, cell-based, LLC-PK1 hDAT, [14C]-dopamine uptake, MLSMR; Sodium-dependent dopamine transporter (Homo sapiens), Q01959; LLC-PK1 hDAT cells, [14C]-dopamine uptake with cocaine IC80; actives deviate in either direction; 110,000 compounds, 1.3% hits; B-score at 10 µM;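 active means Z score or B-score, a plate-position-corrected score, falls beyond the plate's 99.7% confidence bounds, in either direction; inactive means both scores lie inside the 99.7% bounds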;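 further: scored against the spread of the other compound wells on the same plate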
BAP1 block: inhibitors of BAP1 deubiquitinase, primary screen, biochemical, Ub-AMC fluorescence, kinetic; AID 436, 2006; Ubiquitin carboxyl-terminal hydrolase BAP1 (Homo sapiens), Q92560; recombinant BAP1, Ub-AMC hydrolysis fluorescence kinetic; stronger effect = lower value; 72,000 compounds, 0.48% hits; calls only at 20 µM;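 active means activity remaining at or below 50% of control, provided the compound also passes the data quality filters; inactive means the rest, including low values that fail the filters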;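 further: 100% = DMSO wells rate and 0% = substrate alone blank rate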
D1 mod: D1 CRE-luciferase signal change, two-sided – cell-based, HEK293 D1, dopamine EC30, D1 allosteric modulator project, primary screen; D(1A) dopamine receptor (Homo sapiens), P21728; dopamine EC30 potentiation; actives deviate in either direction; B-score at 10 µM; 58,000 compounds, 5.9% hits; AID 641, 2007;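 active means luminescence count or its row- and column-corrected plate score outside the 99.7% band of the plate's sample wells, on either side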
D1 PAM confirm: D1 receptor positive allosteric modulators, retest, confirmation, cell-based, HEK293 D1, CRE-luciferase, duplicate | shares compounds with D1 mod | dopamine EC30 potentiation; stronger effect = higher value | luminescence at 10 µM | 2,200 compounds, 88% hits | AID 642, 2007;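 active means luminescence in either of two replicates above the same-plate mean plus 3 SD of the low-dose dopamine control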
D1 no dopamine: D1 receptor agonism without dopamine, confirmation, mechanism study for D1 allosteric modulator project, cell-based, HEK293 D1, CRE-luciferase, secondary assay 1. shares compounds with D1 mod. luminescence at 10 µM. 1,900 compounds, 0.8% hits. luminescence, no dopamine; stronger effect = higher value; in the data active means luminescence above about 3900
Isoprot counter: isoproterenol response counter-screen activity for D1 modulators; calls only at 10 µM; shares compounds with D1 mod; HEK293 D1 CRE-luciferase, isoproterenol EC30 counter-screen; 2,200 compounds, 63% hits;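 active means luminescence in either replicate above plate mean of wells with a partly effective reference agonist dose plus 3 SD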;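 further: isoproterenol raises cAMP through native beta-adrenoceptor Gs so signal bypasses D1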
Starred values were filed as active, the others as inactive; i = inactive; . = no result shown; + = active, no number. An excerpt weighted towards active compounds, which were near 7.2% of everything screened.

SMILES	M1 antag	HEK293 NFkB inh	M1 ag	hDAT+cocaine	BAP1 block	D1 mod	D1 PAM confirm	D1 no dopamine	Isoprot counter
Cc1nnc(NC(=O)c2ccc(-c3cccc(C(F)(F)F)c3)o2)s1	0.62	-4	-0.19	-0.49	.	.	.	.	.
COC(=O)c1ccsc1NC(=O)C1=COCCO1	0.079	17	-0.21	0.81	i	9.1*	17084*	1496	+
N#Cc1c(SCC(N)=O)nsc1SCc1ccccc1Cl	0.069	-2	-0.29	-0.19	i	5.6*	5884*	.	+
Cc1cc(NC(=O)c2nn3cccnc3c2Cl)no1	.	.	.	-0.082	.	.	.	.	.
CCOc1ccccc1NC(=O)CSc1ncnc2c1oc1ccccc12	-0.62	-3	-1.3	1.3	i	3.6*	6488*	1512	+
CC1(C)CC(=O)C(Sc2nnc(-c3ccc(NS(C)(=O)=O)cc3)n2Cc2ccco2)C(=O)C1	0.093	5	-0.044	-0.1	i	-0.22	.	.	.
O=C(Oc1ccccc1)c1ccc(-c2ccccc2)cc1	.	.	.	.	i	.	.	.	.
Cc1cccc2cc(CN(CC3CCCO3)C(=O)c3cccnc3)c3nnnn3c12 (centres undefined)	-0.83	6	0.76	2.4	i	5.5*	15420*	.	+
CC(=O)N(Cc1c(NC(=O)c2ccccc2)sc(C)c1C)C(C)C	.	.	.	.	i	.	.	.	.
CCn1cc(C(=O)N2CCN(Cc3ccc4c(c3)OCO4)CC2)c(=O)c2ccc(C)nc21	.	.	.	1.9	.	.	.	.	.
Cc1ccc(C(=O)NC(Cc2c[nH]c3ccccc23)C(=O)O)o1 (centres undefined)	0.4	4	-0.45	0.00063	i	-0.11	.	.	.
O=C(OCc1ccccc1)c1cn(-c2ccccc2)nc1-c1ccncc1	.	.	.	-0.047	.	.	.	.	.
COC(=O)CCc1c(C)c(C#N)c2nc3ccccc3n2c1N1CCCC1	-0.13	14	-0.65	-0.77	i	5.5*	10456*	.	+
Nc1nc(OCC(F)(F)F)cc(Oc2ccccc2F)n1	-0.86	12	0.34	0.74	i	8.7*	14824*	1612	+
c1ccc2c(c1)CCN(c1nc3ccccc3n3cnnc13)C2	-0.16	2	0.22	2.2	i	7.9*	13016*	1668	+
O=S(=O)(c1cccs1)N1CCN(c2ccccn2)CC1	-0.74	-6	-0.11	1.3	i	11*	10548*	1832	i
COCCOC(=O)C1=C(C)NC(=O)NC1c1cccc([N+](=O)[O-])c1 (centres undefined)	.	.	.	.	i	.	.	.	.
COC(=O)c1c(N)c(C#N)c(C)n1-c1ccccc1	-0.056	-12	0.49	-0.5	i	3*	8468*	1628	+
CN1CCC(N(C)CC(=O)Nc2ccccc2N2CCOCC2)CC1	.	.	.	1.1	.	.	.	.	.
CN1CCN(c2c(CN3CCCC3)c(=O)oc3ccccc23)CC1	.	.	.	.	i	.	.	.	.
CC1(C)CC(=O)C2=C(C1)OC(N)=C(C#N)C2CCc1ccccc1 (centres undefined)	0.92	1	0.27	0.76	i	8.9*	20388*	1576	+
COc1ccccc1NC(=O)CN(Cc1ccco1)C(=O)c1cccs1	0.015	18	-0.4	0.11	i	1.2	.	.	.
O=C(c1cccc(S(=O)(=O)N2CCOCC2)c1)N1CCCc2ccccc21	-0.089	22	-0.83	0.27	.	-0.7	.	.	.
CCCc1[nH]nc2c1C(c1cc(OC)ccc1F)C(C#N)=C(N)O2 (centres undefined)	-1.1	2	1.2	-0.048	i	8.2*	9940*	.	+
CC1=C(C(=O)OCCOC(C)C)C(c2cccc(Cl)c2)NC(=O)N1 (centres undefined)	.	.	.	.	i	.	.	.	.
SMILES	M1 antag	HEK293 NFkB inh	M1 ag	hDAT+cocaine	BAP1 block	D1 mod	D1 PAM confirm	D1 no dopamine	Isoprot counter
Fc1ccccc1-n1nnnc1SCc1ccccc1Cl	.	.	.	.	i	.	.	.	.
CN(C)CCSc1nc2ccccc2n1Cc1ccccc1	.	.	.	.	i	.	.	.	.
Cc1ccc(Cn2c(=O)n(Cc3ccco3)c(=O)c3ccccc32)cc1	1.1	24	0.019	0.61	i	12*	15080*	1628	+
Cc1ccc(Oc2ccccc2)c(NC=O)c1	-0.0033	4	1.3	-0.053	.	4.9*	12104*	1524	i
COc1ccccc1-c1nnc2sc(-c3cc4ccccc4o3)nn12	-0.0068	25	1.2	.	i	3.9*	10596*	1704	+
CC(NC(=O)C1CCC(=O)N1Cc1ccc(F)cc1)c1ccc2c(c1)OCCO2 (centres undefined)	-0.029	11	0.073	-1.3	i	2.1*	5700	1736	i
COc1ccccc1C1NC(=O)C(=O)/C1=C(/O)c1ccc(Br)cc1 (centres undefined)	.	.	.	.	i	.	.	.	.
C=CCNc1sc(C(=O)c2cccs2)c(N)c1C#N	.	1	.	-0.18	i	16*	22248*	1616	+
O=C1c2ccccc2C(=O)c2cc(F)ccc21	.	.	.	.	i	.	.	.	.
CCc1nn(CCCC(=O)N2CCc3ccccc3C2)c(=O)c2cc3occc3n12	-0.03	20	2.4	0.79	i	2.9*	10688*	1800	i
COC(=O)c1c(N)c(C#N)c2n1CCCCC2	-0.012	12	0.17	-0.77	i	3.8*	7512*	.	i
CC1CCCC(C)N1CC(O)COc1ccc(N=Cc2ccccc2O)cc1 (centres undefined)	.	.	.	.	i	.	.	.	.
COC(=O)C1=C(C)NC(=O)CC1c1cc(Br)ccc1OC (centres undefined)	.	.	.	.	i	.	.	.	.
CCn1c(SCC(=O)Nc2sc(C)c(C)c2C#N)nnc1C(C)C	-0.0057	-4	-0.42	-0.36	i	4.5*	5156	1684	i
N/C(=N/O)c1nc(N2CCCC2)nc(N(c2ccccc2)c2ccccc2)n1	-0.29	21	-0.4	-2.3	i	7.2*	13376*	1828	+

High-throughput results from PubChem BioAssay.
